Here are results for 17 compounds from ChEMBL document CHEMBL1148197, “Three new manzamine alkaloids from a common Indonesian sponge and their activity against infectious and tropical parasitic diseases” (J Nat Prod, 2004).

In data set [1] the test system is Vero. Kind of data set: Cytotoxicity against african green monkey Vero cells. The format is cell-based. To be noted: chlorocebus sabaeus. An outline of the steps:
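Vero (African green monkey kidney) cell cytotoxicity, reported in µg/mL. Compounds without cytotoxicity were scored at a tested concentration of 4.7 µg/mL.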

The test system of data set [2] is Mycobacterium intracellulare. In words: Antibacterial activity against Mycobacterium intracellular. The format is functional, organism-based.
For data set [3], the system named is Staphylococcus aureus. In words: Antibacterial activity against methicillin-resistant Staphylococcus aureus. Format: functional, organism-based.
The next data set relates to Cryptococcus neoformans. Kind of data set: […] activity against Cryptococcus neoformans. The format is functional, organism-based.
Data set [4] deals with Mycobacterium tuberculosis. In words: Antitubercular activity against Mycobacterium tuberculosis H37Rv. Format: functional.
For data set [5], the system named is Staphylococcus aureus. Kind of data set: Antimicrobial activity against Staphylococcus aureus. The format is functional, organism-based.
Data set [6] relates to Leishmania donovani. In words: Antileishmanial activity against Leishmania donovani. The format is functional, organism-based.
For data set [7], the system named is Human immunodeficiency virus 1. Kind of data set: Antiviral activity against HIV1 infected in human PBMCs. Format: functional, organism-based.
The subject of data set [8] is Vero. Kind of data set: Cytotoxicity against african green monkey Vero cells at 4.7 ug/mL. The format is cell-based. The note with it: chlorocebus sabaeus.
The test system of data set [9] is Plasmodium falciparum. In words: Antimalarial activity against Plasmodium falciparum D6. The format is functional, organism-based.
For data set [10], the system named is Plasmodium falciparum. In words: Antimalarial activity against chloroquine-resistant Plasmodium falciparum W2. Format: functional, organism-based.
Data set [11] relates to Plasmodium falciparum. In words: Antimalarial activity against chloroquine-resistant Plasmodium falciparum W2 at 5 ug/mL. The format is functional, organism-based.
For data set [12], the system named is Leishmania donovani. Kind of data set: Antileishmanial activity against Leishmania donovani at 5 ug/mL. Format: functional, organism-based.
Data set [13] has as its system Plasmodium falciparum. Kind of data set: Antimalarial activity against Plasmodium falciparum D6 at 5 ug/mL. The format is functional, organism-based.

By IC50 is commonly meant the point on the concentration scale where inhibition reaches its midpoint. By MIC is commonly meant the lowest concentration found to suppress growth. What is called IC90 is the concentration at which the effect reaches the 90% level. As a reminder, the EC50 is the concentration giving half of the maximal effect.

Molecules are shown by their SMILES. Values after ≈ are worked out from the molar mass of the structure shown. Active and inactive are the calls of the source. No cut-off for these calls is given here.

In the data set on Vero [1], `O[C@]12C=C(c3nccc4c3[nH]c3ccccc34)C3CCN(CCCC/C=C\CC1)C[C@@]31C[C@]34CC[C@H](CCCN3[C@H]12)O4` (stereo partly specified) [6-Deoxymanzamine X] registered an Activity of 4.7 µg/mL. For the same compound, the IC50 in [2] came out at 6.25 mg/L (≈ 11.1 µM); in the data set on Staphylococcus aureus [3] it was 1.5 mg/L (≈ 2.66 µM); in the data set on Cryptococcus neoformans, 2 mg/L (≈ 3.54 µM); with Staphylococcus aureus [5] it was 1.5 mg/L (≈ 2.66 µM). Besides, the MIC in [4] was determined as 1.8 mg/L (≈ 3.19 µM).
For the compound `N=C(N)c1ccc(OCCCCCOc2ccc(C(=N)N)cc2)cc1` [PENTAMIDINE], in the data set with Leishmania donovani [6], the 90% effect level (IC90) was put at 10 mg/L (≈ 29.4 µM).
On to `CO[C@H]1/C=C/O[C@@]2(C)Oc3c(C)c(O)c4c(O)c(c(/C=N/N5CCN(C)CC5)c(O)c4c3C2=O)NC(=O)/C(C)=C\C=C\[C@H](C)[C@H](O)[C@@H](C)[C@@H](O)[C@@H](C)[C@H](OC(C)=O)[C@@H]1C` [RIFAMPIN], for which inhibition of growth in data set [4] (MIC) required 0.5 mg/L (≈ 0.608 µM).
With `C[C@@H]1[C@H](O)[C@@H](C)/C=C/C=C/C=C/C=C/C=C/C=C/C=C/[C@H](O[C@@H]2O[C@H](C)[C@@H](O)[C@H](N)[C@@H]2O)C[C@@H]2O[C@](O)(C[C@@H](O)C[C@@H](O)[C@H](O)CC[C@@H](O)C[C@@H](O)CC(=O)O[C@H]1C)C[C@H](O)[C@H]2C(=O)O` [AMPHOTERICIN B], it took 0.15 mg/L (≈ 0.162 µM) to reach the 90% level with Leishmania donovani [6] (IC90).
On to `O[C@]12C=C(c3nccc4c3[nH]c3ccccc34)[C@@H]3CCN(CCCC/C=C\CC1)C[C@@]31C[C@@H]3/C=C\CCCCN3[C@H]12` [MANZAMINE A], for which the Activity in the data set with Vero [1] is 1.2 µg/mL. This compound also came in with a 50% effective concentration (EC50) in data set [7] of 4.2 µM. In the data set with Leishmania donovani [6], the IC90 turned out to be 1.8 mg/L (≈ 3.28 µM).
With `O=C1CCCN2[C@@H](CC1)C[C@]13CN4CCCC/C=C\CC[C@](O)(C=C(c5nccc6c5[nH]c5ccccc56)C1CC4)[C@H]23` (stereo partly specified) [MANZAMINE E], it took 13.1 µM to reach a half-maximal effect in [7] (EC50). In addition, the Activity entry in the data set with Vero [8] was “Non-toxic”. Further, the result in the data set on Staphylococcus aureus [3], in the data set with Cryptococcus neoformans and with Staphylococcus aureus [5] was inactive. In the data set on Leishmania donovani [6], the IC90 was 6.8 mg/L (≈ 12 µM).
As for `O[C@@H]1CCCN2CC[C@@H]1O[C@@]13CC[C@@H](OC[C@]45CN6CCCC/C=C\CC[C@](O)(C=C(c7nccc8c7[nH]c7ccccc78)[C@@H]4CC6)[C@H]25)[C@@H](O)CCN1[C@@H]1[C@]2(CN4CCCC/C=C\CC[C@]1(O)C=C(c1nccc5c1[nH]c1ccccc15)[C@@H]2CC4)C3` [NEO-KAULUAMINE], the IC50 in data set [2] is 3 mg/L (≈ 2.58 µM); with Plasmodium falciparum [9], 1.7 mg/L (≈ 1.46 µM); in the data set with Leishmania donovani [6], 4.2 mg/L (≈ 3.61 µM); in the data set with Plasmodium falciparum [10] it was 2.8 mg/L (≈ 2.41 µM); with Cryptococcus neoformans, 3 mg/L (≈ 2.58 µM). This compound displayed an EC50 in [7] of 2.3 µM. The Activity entry with Vero [8] was “Non-toxic”. The outcome in the data set with Staphylococcus aureus [3] and with Staphylococcus aureus [5] was inactive. It took 8.2 mg/L (≈ 7.05 µM) to reach the 90% level in the data set on Leishmania donovani [6] (IC90). This compound had an MIC in [4] of 2 mg/L (≈ 1.72 µM).
Turning to `Oc1cccc2c1[nH]c1c(C3=C[C@@]4(O)CC/C=C\CCCCN5CC[C@@H]3[C@]3(CC6/C=C\CCCCN6[C@H]34)C5)nccc12` (stereo partly specified), in the data set with Vero [1], the Activity is 1.1 µg/mL. Besides, in [7], the midpoint of the response, the EC50, lay at 0.59 µM. In addition, it took 11 mg/L (≈ 19.5 µM) to reach the 90% level with Leishmania donovani [6] (IC90).
In turn, `O=C1CCCN2[C@@H](CC1)C[C@]13CN4CCCC/C=C\CC[C@](O)(C=C(c5nccc6c5[nH]c5c(O)cccc56)C1CC4)[C@H]23` (stereo partly specified) [MANZAMINE F] displayed an EC50 in data set [7] of 7.3 µM. The Activity entry in the data set with Vero [8] was “Non-toxic”. Also, the result in the data set with Staphylococcus aureus [3] and in the data set with Staphylococcus aureus [5] was inactive. Further, the IC90 in the data set with Leishmania donovani [6] was determined as 7 mg/L (≈ 12.1 µM).
Regarding `[O-][N+]1=C(C2=C[C@@]3(O)CC/C=C\CCCCN4CC[C@@H]2[C@]2(CC5/C=C\CCCCN5[C@H]23)C4)c2[nH]c3ccccc3c2CC1` (stereo partly specified), the outcome (in data set [2]; in [7]; in the data set with Staphylococcus aureus [3]; in the data set with Cryptococcus neoformans; in the data set with Staphylococcus aureus [5]) was inactive. Also, in the data set with Vero [8], the Activity entry is listed as “Non-toxic”.
Consider `OC1=C[C@@]2(O)CC/C=C\CCCCN3CC[C@@H]1[C@]1(C[C@@H]4/C=C\CCCCN4[C@H]12)C3` [IRCINOL A], for which the concentration for half-maximal inhibition (IC50) in data set [2] was 50 mg/L (≈ 125 µM); in the data set with Staphylococcus aureus [3] it was 30 mg/L (≈ 75.3 µM); with Plasmodium falciparum [9], 2.4 mg/L (≈ 6.02 µM); with Plasmodium falciparum [10] it was 3.1 mg/L (≈ 7.78 µM). The compound further gave an EC50 in data set [7] of 4.3 µM. Further, the Activity entry with Vero [8] is recorded as “Non-toxic”. Moreover, the 90% effect level in the data set on Leishmania donovani [6] (IC90) was put at 0.7 mg/L (≈ 1.76 µM). Further, the outcome in the data set on Cryptococcus neoformans and in the data set with Staphylococcus aureus [5] was inactive. This compound also displayed an MIC in data set [4] of 1.9 mg/L (≈ 4.77 µM).
As for `O=C1CCCN2[C@@H](CC1)C[C@]13CN4CCCC/C=C\CC[C@](O)(C=C(c5nccc6c5[nH]c5ccc(O)cc56)[C@@H]1CC4)[C@H]23`, the Activity in the data set with Vero [1] came to 4.3 µg/mL.
Regarding `O[C@]12C=C(c3nccc4c3[nH]c3ccccc34)[C@@H]3CCN(CCCC/C=C\CC1)C[C@@]31CC/C=C\CCCCN[C@H]12` [MANZAMINE J], the half-inhibitory concentration (IC50) came to 15 mg/L (≈ 27.2 µM) in [2], 1.3 mg/L (≈ 2.36 µM) in the data set with Plasmodium falciparum [9], 25 mg/L (≈ 45.4 µM) in the data set with Leishmania donovani [6] and 0.75 mg/L (≈ 1.36 µM) in the data set with Plasmodium falciparum [10]. Further, the Activity result in the data set on Vero [8] is given as “Non-toxic”. Besides, the result in the data set on Staphylococcus aureus [3], in the data set with Cryptococcus neoformans and with Staphylococcus aureus [5] was inactive. The compound further displayed an IC90 in the data set on Leishmania donovani [6] of 45 mg/L (≈ 81.7 µM). The compound also registered an MIC in data set [4] of 1.7 mg/L (≈ 3.09 µM).
Turning to `O=C1CCCN2[C@@H]3[C@@]45CN6CCCC/C=C\CC[C@@]3(C=C(c3nccc7c3[nH]c3ccccc37)[C@@H]4CC6)O[C@]2(CC1)C5`, the result (in [2]; in the data set with Plasmodium falciparum [11]; in the data set with Leishmania donovani [12]; with Staphylococcus aureus [3]; in the data set on Plasmodium falciparum [13]; in the data set on Cryptococcus neoformans) was inactive. For the same compound, the outcome in the data set with Staphylococcus aureus [5] was inactive. Also, the Activity result with Vero [8] is given as “Non-toxic”. The IC50 in the data set with Plasmodium falciparum [9] was found to be 1.6 mg/L (≈ 2.84 µM); in the data set with Plasmodium falciparum [10] it was 3.7 mg/L (≈ 6.57 µM).
In turn, `[O-][n+]1ccc2c([nH]c3ccccc32)c1C1=C[C@@]2(O)CC/C=C\CCCCN3CC[C@@H]1[C@]1(C[C@@H]4/C=C\CCCCN4[C@H]12)C3` returned an Activity in the data set on Vero [1] of 4.2 µg/mL. Moreover, the IC50 in data set [2] was found to be 0.2 mg/L (≈ 0.354 µM); in the data set with Staphylococcus aureus [3], 0.4 mg/L (≈ 0.708 µM); in the data set on Plasmodium falciparum [9], 0.011 mg/L (≈ 0.0195 µM); with Leishmania donovani [6], 1.1 mg/L (≈ 1.95 µM); with Plasmodium falciparum [10], 0.013 mg/L (≈ 0.023 µM); in the data set on Cryptococcus neoformans it was 1 mg/L (≈ 1.77 µM). This compound displayed a concentration for half-maximal inhibition (IC50) in the data set on Staphylococcus aureus [5] of 0.5 mg/L (≈ 0.885 µM). In the data set with Leishmania donovani [6], this compound gave a concentration for an effect of 90% (IC90) of 3.8 mg/L (≈ 6.73 µM). Besides, the MIC in data set [4] amounted to 3.9 mg/L (≈ 6.91 µM).
With `Oc1ccc2[nH]c3c(C4=C[C@@]5(O)CC/C=C\CCCCN6CC[C@@H]4[C@@]4(C6)C[C@@]67CC[C@@H](CCCN6[C@H]45)O7)nccc3c2c1` [MANZAMINE X], the half-inhibitory concentration (IC50) was found to be 1.5 mg/L (≈ 2.58 µM) in data set [2], 0.75 mg/L (≈ 1.29 µM) with Staphylococcus aureus [3], 3 mg/L (≈ 5.17 µM) in the data set with Cryptococcus neoformans and 1 mg/L (≈ 1.72 µM) in the data set with Staphylococcus aureus [5]. In [7], this compound displayed a 50% effective concentration (EC50) of 2.3 µM. Also, the Activity result with Vero [8] was “Non-toxic”.
Take `O=CC1=C[C@@]2(O)CC/C=C\CCCCN3CC[C@@H]1[C@]1(C[C@@H]4/C=C\CCCCN4[C@H]12)C3` [IRCINAL]: the figures for the IC50 (in data set [2]; with Leishmania donovani [6]) were 50 mg/L (≈ 122 µM) and 4.6 mg/L (≈ 11.2 µM), respectively. Moreover, the result with Plasmodium falciparum [11], with Staphylococcus aureus [3], in the data set on Plasmodium falciparum [13], with Cryptococcus neoformans and in the data set with Staphylococcus aureus [5] was inactive. The same compound showed an EC50 in data set [7] of 6.8 µM. In the data set on Vero [8], the Activity result is on record as “Non-toxic”. In the data set on Leishmania donovani [6], this compound returned a concentration for an effect of 90% (IC90) of 8.5 mg/L (≈ 20.7 µM). The compound also had an MIC in data set [4] of 30.2 mg/L (≈ 73.6 µM).
